Measured values published in ChEMBL document CHEMBL4308829, “Design and Synthesis of Novel Positive Allosteric Modulators of α7 Nicotinic Acetylcholine Receptors with the Ability To Rescue Auditory Gating Deficit in Mice” (J Med Chem, 2018).
Active and inactive are the calls of the source. No cut-off for these calls is given here.

How the values were obtained:
[1] = biological target: T1, Neuronal acetylcholine receptor subunit alpha-7 (Homo sapiens, UniProt P36544); test: (§1) Positive allosteric modulation of human alpha7 nAChR expressed in Xenopus laevis oocytes assessed as increase in acetylcholine-induced channel current at -90 mV holding potential preincubated for 2 mins followed by co-application with acetylcholine for 10 secs by two-electrode voltage clamp method; type: cell-based
T1 sequence (P36544 whole entry): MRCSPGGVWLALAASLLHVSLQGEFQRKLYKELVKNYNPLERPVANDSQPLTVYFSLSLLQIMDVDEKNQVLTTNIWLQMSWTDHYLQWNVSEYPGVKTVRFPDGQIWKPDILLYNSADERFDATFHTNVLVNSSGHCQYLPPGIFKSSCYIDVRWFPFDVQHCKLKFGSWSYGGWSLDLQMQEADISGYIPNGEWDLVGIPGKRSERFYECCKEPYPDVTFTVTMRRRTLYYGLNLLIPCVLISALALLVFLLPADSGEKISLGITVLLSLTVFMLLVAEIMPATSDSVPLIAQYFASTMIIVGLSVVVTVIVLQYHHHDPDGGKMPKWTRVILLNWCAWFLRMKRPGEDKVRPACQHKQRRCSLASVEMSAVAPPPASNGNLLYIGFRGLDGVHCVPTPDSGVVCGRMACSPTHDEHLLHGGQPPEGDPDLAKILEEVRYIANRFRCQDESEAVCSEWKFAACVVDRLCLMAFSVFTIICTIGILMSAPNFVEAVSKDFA

[2] = biological target: T1, Neuronal acetylcholine receptor subunit alpha-7; test: as §1, with “current at 10 uM” for “current”, “method relative to control” for “method”; type: cell-based
[3] = biological target: T1, Neuronal acetylcholine receptor subunit alpha-7; test: as §1, with “current by measuring maximum efficacy of acetylcholine at 10 uM” for “current”, “method (reference value: 109 +/- 2%)” for “method”; type: cell-based
[4] = biological target: T1, Neuronal acetylcholine receptor subunit alpha-7; test: Positive allosteric modulation of human alpha7 nAChR expressed in Xenopus laevis oocytes assessed as increase in acetylcholine-induced channel current at 10 uM at -90 mV holding potential preincubated for 2 mins followed by acetylcholine addition in presence of alpha7 nAChR antagonist MLA by two-electrode voltage clamp method relative to control; type: cell-based
[5] = biological target: Neuronal acetylcholine receptor; alpha3/beta4 (Rattus norvegicus) (UniProt P04757+P12392); test: Positive allosteric modulation of rat alpha3beta4 nAChR expressed in Xenopus laevis oocytes assessed as increase in acetylcholine-induced channel current at 10 uM at -90 mV holding potential by two-electrode voltage clamp method; type: cell-based
In short: (§2)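 Rat α3β4 or α4β2 subunit cRNAs (~2 ng total, 1:1) injected into oocytes, which were kept at 16 °C in ND96. Two-electrode voltage clamp at -90 mV, 24-72 h post-injection, in Ringer's containing atropine at room temperature.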

[6] = biological target: Neuronal acetylcholine receptor; alpha4/beta2 (Rattus norvegicus) (UniProt P09483+P12390); test: Positive allosteric modulation of rat alpha4beta2 nAChR expressed in Xenopus laevis oocytes assessed as increase in acetylcholine-induced channel current at 10 uM at -90 mV holding potential by two-electrode voltage clamp method; type: cell-based; in short: as §2
[7] = biological target: T1, Neuronal acetylcholine receptor subunit alpha-7; test: Induction of desensitization of human alpha7 nAChR expressed in Xenopus laevis oocytes assessed as acetylcholine-induced channel desensitization time constant at 10 uM at -90 mV holding potential by two-electrode voltage clamp method (reference value: 5.56 +/- 1.27); type: cell-based
[8] = biological target: Glutamate NMDA receptor; Grin1/Grin2b (Rattus norvegicus) (UniProt P35439+Q00960); test: Positive allosteric modulation of rat GluN1/GluN2B receptor expressed in Xenopus laevis oocytes assessed as increase in glycine/glutamate-induced channel current 10 uM by two-electrode voltage clamp method; type: cell-based
[9] = biological target: GABA-A receptor; anion channel (Homo sapiens) (UniProt P14867+P47870+P18507+P28472+P48169+Q99928+Q9UN88+P34903+O00591+O14764+Q8N1C3+P18505+P78334+P47869+P31644+Q16445); test: Positive allosteric modulation of human GABA-A receptor expressed in Xenopus laevis oocytes assessed as increase in GABA-induced channel current 10 uM by two-electrode voltage clamp method; type: cell-based
[10] = Apparent clearance in rat at 60 mg/kg, po by LC-MS/MS analysis; type: ADME, organism-based; conditions: in vivo
In short: (§3)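 Rat plasma stored at -20 °C, spiked with internal standard, protein-precipitated with methanol, centrifuged and filtered before LC-MS/MS. C18 column at 40 °C, acetonitrile/0.1% formic acid (80:20) isocratic at 0.5 mL/min. Positive ESI with MRM m/z 400.0->129.9. Parameters taken per rat by non-compartmental analysis, n = 3.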

[11] = biological target: Voltage-gated inwardly rectifying potassium channel KCNH2 (Homo sapiens, UniProt Q12809); test: Inhibition of human ERG expressed in HEK293 cells up to 30 uM at -80 mV holding potential by whole-cell patch clamp assay; type: cell-based
Chain of Voltage-gated inwardly rectifying potassium channel KCNH2 (Q12809 whole entry, the tested form may be a part): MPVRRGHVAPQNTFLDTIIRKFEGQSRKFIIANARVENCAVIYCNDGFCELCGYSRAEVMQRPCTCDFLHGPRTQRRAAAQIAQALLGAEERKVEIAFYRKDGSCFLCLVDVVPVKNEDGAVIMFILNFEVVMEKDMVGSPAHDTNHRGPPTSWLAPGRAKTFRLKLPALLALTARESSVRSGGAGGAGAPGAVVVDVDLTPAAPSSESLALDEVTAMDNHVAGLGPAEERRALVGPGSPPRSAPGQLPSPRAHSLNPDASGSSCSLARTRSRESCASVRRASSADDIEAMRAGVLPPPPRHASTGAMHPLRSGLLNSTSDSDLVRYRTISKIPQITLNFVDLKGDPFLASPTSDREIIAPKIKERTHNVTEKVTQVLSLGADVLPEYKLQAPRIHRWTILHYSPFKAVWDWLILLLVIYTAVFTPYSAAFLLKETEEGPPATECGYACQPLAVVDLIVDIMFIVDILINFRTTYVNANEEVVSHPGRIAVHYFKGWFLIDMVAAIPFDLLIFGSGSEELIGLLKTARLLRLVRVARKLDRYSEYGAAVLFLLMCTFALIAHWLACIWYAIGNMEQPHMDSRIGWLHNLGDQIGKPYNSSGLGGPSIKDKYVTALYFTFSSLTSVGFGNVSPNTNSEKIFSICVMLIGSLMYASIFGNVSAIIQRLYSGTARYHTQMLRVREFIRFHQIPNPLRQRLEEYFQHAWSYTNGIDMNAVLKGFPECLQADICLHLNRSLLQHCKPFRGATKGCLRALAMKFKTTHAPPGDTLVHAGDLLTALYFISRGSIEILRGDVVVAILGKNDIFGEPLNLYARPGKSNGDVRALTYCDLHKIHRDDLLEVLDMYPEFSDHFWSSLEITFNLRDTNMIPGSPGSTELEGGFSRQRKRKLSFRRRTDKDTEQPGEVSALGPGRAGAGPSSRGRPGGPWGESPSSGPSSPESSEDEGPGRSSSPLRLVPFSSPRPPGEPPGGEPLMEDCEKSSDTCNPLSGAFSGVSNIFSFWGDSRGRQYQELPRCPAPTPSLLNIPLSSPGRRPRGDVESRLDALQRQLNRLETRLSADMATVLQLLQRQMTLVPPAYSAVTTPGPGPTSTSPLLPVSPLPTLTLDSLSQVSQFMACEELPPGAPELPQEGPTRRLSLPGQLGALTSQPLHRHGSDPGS
In short: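 HEK293 cells stably expressing hERG, whole-cell clamp at room temperature. Holding -80 mV, step to +20 mV for 2 s, then -40 mV for 1.6 s, repeated every 10 s. Compound perfused at 1-30 µM, with 100 nM cisapride as reference. Peak -40 mV tail currents normalized to control, n = 4.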

[12] = Half life in rat at 3 mg/kg, iv by LC-MS/MS analysis; type: ADME, organism-based; conditions: in vivo; in short: as §3
[13] = AUClast in rat at 3 mg/kg, iv by LC-MS/MS analysis; type: ADME, organism-based; design: dose 3 mg/kg, time 0 - last, route intravenous; conditions: in vivo; in short: as §3
[14] = Cmax in rat at 3 mg/kg, iv by LC-MS/MS analysis; type: ADME, organism-based; design: dose 3 mg/kg, route intravenous; conditions: in vivo; in short: as §3
[15] = MRT in rat at 3 mg/kg, iv by LC-MS/MS analysis; type: ADME, organism-based; conditions: in vivo; in short: as §3
[16] = Apparent volume of distribution in rat at 3 mg/kg, iv by LC-MS/MS analysis; type: ADME, organism-based; conditions: in vivo; in short: as §3
[17] = Tmax in rat at 60 mg/kg, po by LC-MS/MS analysis; type: ADME, organism-based; conditions: in vivo; in short: as §3
[18] = Cmax in rat at 60 mg/kg, po by LC-MS/MS analysis; type: ADME, organism-based; design: dose 60 mg/kg, route oral; conditions: in vivo; in short: as §3
[19] = AUCinfinity in rat at 60 mg/kg, po by LC-MS/MS analysis; type: ADME, organism-based; design: dose 60 mg/kg, time infinity, route oral; conditions: in vivo; in short: as §3
[20] = MRT in rat at 60 mg/kg, po by LC-MS/MS analysis; type: ADME, organism-based; conditions: in vivo; in short: as §3
[21] = Plasma concentration in C57BL/6J mouse at 1 mg/kg, ip after 0.5 hrs by LC-MS/MS analysis; type: ADME, organism-based
In short: (§4)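 C57BL/6J mice given 1 mg/kg i.p. from a 0.4 mg/mL solution in 10% DMSO/50% PEG400/40% SBECD. Plasma and brain taken at 0.5, 2 and 8 h. Samples mixed with internal standard in methanol/acetonitrile (1:1), centrifuged and diluted 10x in methanol:water with 0.1% FA, then measured by HPLC-MS-MS. n = 3; ratio is brain over plasma concentration.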

[22] = Plasma concentration in C57BL/6J mouse at 1 mg/kg, ip after 8 hrs by LC-MS/MS analysis; type: ADME, organism-based; in short: as §4
[23] = Drug uptake in C57BL/6J mouse brain at 1 mg/kg, ip after 0.5 hrs by LC-MS/MS analysis; type: ADME, organism-based; conditions: read-out: Drug uptake; in short: as §4
[24] = Ratio of drug level in C57BL/6J mouse brain to plasma at 1 mg/kg, ip after 0.5 hrs by LC-MS/MS analysis; type: ADME, organism-based; conditions: read-out: BPR; in short: as §4
[25] = Ratio of drug level in C57BL/6J mouse brain to plasma at 1 mg/kg, ip after 8 hrs by LC-MS/MS analysis; type: ADME, organism-based; conditions: read-out: BPR; in short: as §4
Mus musculus [26] = test: Anti-schizophrenic activity in C57BL/6J mouse assessed as protection against MK-801-induced auditory gating deficit by measuring prepulse inhibition impairment at 0.1 mg/kg, ip at 8 to 16 dB prepulse intensity (reference value: 11%); type: functional; design: scale not given: the % may be the effect or the level left
Mus musculus [27] = test: Anti-schizophrenic activity in C57BL/6J mouse assessed as protection against MK-801-induced auditory gating deficit by measuring prepulse inhibition impairment at 1 mg/kg, ip at 8 to 16 dB prepulse intensity pretreated for 30 mins starting from 30 mins post alpha7 nAChR antagonist MLA treatment followed by MK-801 treatment and measured after 30 mins (reference value: 8.7%); type: functional; design: scale not given: the % may be the effect or the level left
In short: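 Mice given MLA 3 mg/kg i.p. 30 min before, then compound 1 mg/kg i.p. 60 min before test and MK-801 0.1 mg/kg i.p. 30 min before test. PPI measured at prepulses 8-16 dB above 68 dB background. %PPI = (1 − prepulse-pulse/pulse-only)×100, one-way ANOVA.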

Activity [1]: Dose-dependent effect
%max [2]: 1630%
Emax [3]: 1540%
Activity [4]: inactive
Activity [5]: inactive
Activity [6]: inactive
Activity [8]: inactive
Activity [9]: inactive
CL/F [10]: 1 mL/min/kg
half-life [12]: 10.8 h
AUC(0-t) [13]: 600 ng·h/mL
Cmax [14]: 700 ng/mL
MRT [15]: 7 h
Vd [16]: 0.069 L/kg
Tmax [17]: 1.3 h
Cmax [18]: 200 ng/mL
AUC(0-inf) [19]: 1100 ng·h/mL
MRT [20]: 9.5 h
concentration at 0.5 h [21]: 34.3 ng/mL
concentration at 8 h [22]: 0.9 ng/mL
concentration at 0.5 h [23]: 84.7 ng/g
Kp at 0.5 h [24]: 2.5
Kp at 8 h [25]: 2.3
Compound: Cc1cccc(Cl)c1-n1cnc2nc(SCc3ccccc3)sc2c1=O
Activity [7]: 6.54
inhibition (INH) [11]: Not Active
Activity (Mus musculus [26]): 22%
Activity (Mus musculus [27]): 14%
